ChEMBL document CHEMBL4834436, “Discovery of the S1P2 Antagonist GLPG2938 (1-[2-Ethoxy-6-(trifluoromethyl)-4-pyridyl]-3-[[5-methyl-6-[1-methyl-3-(trifluoromethyl)pyrazol-4-yl]pyridazin-3-yl]methyl]urea), a Preclinical Candidate for the Treatment of Idiopathic Pulmonary Fibrosis” (J Med Chem, 2021)
pIC50: −log10 of the molar value. In brackets after ≈: the same amount, converted by molar mass. Activity calls are given as the source filed them. No cut-off for these calls is given here.

Experiments:
[1] = Half life in CD1 mouse at 1 mg/kg, iv measured up to 24 hrs by LC-MS/MS analysis; type: ADME, organism-based; conditions: in vivo
Summary of the method: (§1)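 Male CD1 mice, composite design, n = 6 per route; iv 1 mg/kg in PEG200/water 60/40, oral gavage 5 mg/kg in Tween 80/MC 0.5% or PEG400/MC 0.5% after ≥12 h fast. Li-heparin blood sampled to 24 h, plasma by LC-MS/MS; noncompartmental analysis. Plasma protein binding: 5 μM compound, 4 h incubation.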

[2] = Intrinsic clearance unbound in mouse liver microsomes at 1 uM […] by LC-MS/MS analysis; type: ADME, Microsome
[3] = Clearance in CD1 mouse at 1 mg/kg, iv measured up to 24 hrs by LC-MS/MS analysis; type: ADME, organism-based; conditions: in vivo; summary of the method: as §1
[4] = Volume of distribution at steady state in CD1 mouse at 1 mg/kg, iv measured up to 24 hrs by LC-MS/MS analysis; type: ADME, organism-based; conditions: in vivo, read-out: Vdss; summary of the method: as §1
[5] = Volume of distribution at steady state in Sprague-Dawley rat at 1 mg/kg, iv measured up to 24 hrs by LC-MS/MS analysis; type: ADME, organism-based; conditions: in vivo, read-out: Vdss
Summary of the method: (§2)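 Male Sprague-Dawley rats (6–8 weeks), n = 3 per route; iv bolus 1 mg/kg in PEG200/water 60/40; gavage 5 or 10 mg/kg in PEG400/MC 0.5% after ≥12 h fast. Li-heparin plasma sampled to 24 h, LC-MS/MS, noncompartmental analysis. Plasma protein binding: 5 μM compound, 4 h incubation.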

[6] = Oral bioavailability in Sprague-Dawley rat at 10 mg/kg measured up to 24 hrs by LC-MS/MS analysis; type: ADME, organism-based; conditions: in vivo; summary of the method: as §2
[7] = Half life in Sprague-Dawley rat at 1 mg/kg, iv measured up to 24 hrs by LC-MS/MS analysis; type: ADME, organism-based; conditions: in vivo; summary of the method: as §2
[8] = molecular target: T1, Sphingosine 1-phosphate receptor 2 (Homo sapiens, UniProt O95136); test: Antagonist activity at human S1P2 receptor expressed in CHO cells assessed as EC80 S1P-induced calcium flux measured for 3 mins by fluorescence assay; type: functional, cell-based
Summary of the method: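 Same dye-loaded, starved human S1P2-CHO cells; after agonist readout, 15 min at 37 °C, then stimulated with S1P at EC80, fluorescence read 3 min. Max/baseline ratio normalized to vehicle and S1P EC80. 10-point 1/3 dilutions from 20 μM final; IC50 derived; geometric mean of ≥2 runs.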

[9] = molecular target: T1, Sphingosine 1-phosphate receptor 2; test: Antagonist activity at recombinant human S1P2 receptor in HFL1 cells assessed as inhibition of EC80 S1P-induced IL8 release incubated for 16 to 24 hrs in presence of 2% HSA by ELISA; type: functional, cell-based
Summary of the method: (§3)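 HFL-1 lung fibroblasts seeded in 96- or 384-well plates, then medium replaced by starvation medium with 1% heat-inactivated FBS, ±1.95% HSA (2% HSA condition), 16–24 h. 10-point 1/3 dilutions, 30 μM top final, 1 h, then S1P at EC80 (without HSA: 1 μM 96-well or 0.5 μM 384-well; with HSA: 5 or 2 μM).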

[10] = Thermodynamic solubility in FaSSIF; type: physicochemical; conditions: read-out: Therm_solubility
[11] = Plasma protein binding beagle dog plasma at 5 uM incubated for 4 hrs; type: ADME, cell-free, Canis lupus familiaris; conditions: read-out: PPB (converted)
Summary of the method: (§4)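 Non-naive male Beagle dogs (n = 3) given 1 mg/kg iv as 10 min infusion; after 3-day washout, oral gavage 5 or 1 mg/kg in PEG400/MC 0.5% or MC 0.5% after ≥12 h fast. Jugular or cephalic blood into lithium heparin to 24 h; plasma analysed. Plasma protein binding: 5 μM compound, 4 h incubation.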

[12] = molecular target: T1, Sphingosine 1-phosphate receptor 2; test: Antagonist activity at recombinant human S1P2 receptor in HFL1 cells assessed as inhibition of EC80 S1P-induced IL8 release incubated for 16 to 24 hrs in absence of HSA by ELISA; type: functional, cell-based; summary of the method: as §3
[13] = Clearance in Sprague-Dawley rat at 1 mg/kg, iv measured up to 24 hrs by LC-MS/MS analysis; type: ADME, organism-based; conditions: in vivo; summary of the method: as §2
[14] = Intrinsic clearance unbound in human liver microsomes at 1 uM […] by LC-MS/MS analysis; type: ADME, Microsome
[15] = molecular target: T1, Sphingosine 1-phosphate receptor 2; test: Antagonist activity at recombinant human S1P2 receptor in HFL1 cells assessed as inhibition of EC80 S1P-induced IL8 release measured as unbound concentration incubated for 16 to 24 hrs in presence of 2% HSA by ELISA; type: functional, cell-based; conditions: filed as antagonist, time 16-24 hrs
Summary of the method: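 IL8 IC50 from the 2% HSA condition converted to free IC50 = IC50 × fu,medium, where fu,medium is estimated from human plasma protein binding fraction unbound and the serum percentage used in the assay.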

[16] = Plasma protein binding Sprague-Dawley rat plasma at 5 uM incubated for 4 hrs; type: ADME, cell-free; conditions: read-out: PPB (converted); summary of the method: as §2
[17] = molecular target: T1, Sphingosine 1-phosphate receptor 2; test: Antagonist activity at recombinant human S1P2 receptor expressed in CHO cells assessed as EC80 S1P-induced activation incubated for 4 hrs in presence of [35S]GTPgammaS by Topcount reader; type: functional, cell-based
Summary of the method: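 Membranes from stable lines overexpressing recombinant human S1P2, preincubated with PVT-WGA SPA beads, mixed with compound serial dilutions, [35S]GTPγS and S1P at EC80. Incubated 4 h at room temperature, centrifuged, scintillation counted. Antagonist mode; IC50 as geometric mean of ≥2 runs.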

[18] = Plasma protein binding CD1 mouse plasma at 5 uM incubated for 4 hrs; type: ADME, cell-free; conditions: read-out: PPB (converted); summary of the method: as §1
[19] = Half life in beagle dog at 1 mg/kg, iv measured up to 24 hrs by LC-MS/MS analysis; type: ADME, organism-based, Canis lupus familiaris; conditions: in vivo; summary of the method: as §4
Mus musculus [20] = test: Antifibrotic activity against intranasal bleomycin-induced C57BL/6 mouse lung fibrosis model assessed as reduction in Ashcroft score at 3 to 30 mg/kg, po twice daily for 14 days; type: functional, organism-based; conditions: dose 3-30 mg/kg, time 14.0 day
Summary of the method: (§5)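 Male C57BL/6 mice (7–8 weeks on arrival, one week acclimation) given bleomycin intranasally; prophylactic oral dosing twice daily for 14 days. Lungs scored histologically by Matsuse-modified Ashcroft score; 14–15 mice per group; Mann–Whitney vs bleomycin/vehicle.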

[21] = Volume of distribution at steady state in beagle dog at 1 mg/kg, iv measured up to 24 hrs by LC-MS/MS analysis; type: ADME, organism-based, Canis lupus familiaris; conditions: in vivo, read-out: Vdss; summary of the method: as §4
[22] = Oral bioavailability in CD1 mouse at 5 mg/kg measured up to 24 hrs by LC-MS/MS analysis; type: ADME, organism-based; conditions: in vivo; summary of the method: as §1
[23] = Clearance in beagle dog at 1 mg/kg, iv measured up to 24 hrs by LC-MS/MS analysis; type: ADME, organism-based, Canis lupus familiaris; conditions: in vivo; summary of the method: as §4
[24] = Thermodynamic solubility in FaSSGF at pH 1.6; type: physicochemical; conditions: read-out: Therm_solubility
[25] = Oral bioavailability in beagle dog at 1 mg/kg measured up to 24 hrs by LC-MS/MS analysis; type: ADME, organism-based, Canis lupus familiaris; conditions: in vivo; summary of the method: as §4
[26] = molecular target: Voltage-gated inwardly rectifying potassium channel KCNH2 (Homo sapiens, UniProt Q12809); test: Inhibition of human ERG
Fibroblast = test: Prevention of S1P-induced human pulmonary fibroblasts contraction in collagen gel lattice mixture pretreated with TGFbeta for 72 hrs followed by treated at 0.5 to 5 uM compound incubated for 2 hrs then treated with S1P for 1 hr; type: functional, cell-based; conditions: dose 0.5-5 µM, time 96.0 hrs, in the assay text read “96 hrs” for “72 hrs”
Summary of the method: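 Normal human lung fibroblasts pretreated 4 days with 1 ng/mL TGF-β, embedded in neutralized collagen I gels (200,000 cells/gel), kept 72 h in serum-free FGM with TGF-β for stress build-up. Compound added for 2 h, then 1 μM S1P; gels released and incubated 1 h at 37 °C; gel area imaged. Mean with 95% CI.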

[27] = Oral bioavailability in Sprague-Dawley rat at 5 mg/kg measured up to 24 hrs by LC-MS/MS analysis; type: ADME, organism-based; conditions: in vivo; summary of the method: as §2
Mus musculus [28] = test: Antifibrotic activity against intranasal bleomycin-induced C57BL/6 mouse lung fibrosis model assessed as reduction in Ashcroft score at 1 to 10 mg/kg, po twice daily for 14 days; type: functional, organism-based; conditions: dose 1-10 mg/kg, time 14.0 day; summary of the method: as §5
CYP2C9 = CYP2C9 (Homo sapiens, UniProt P11712); test: Inhibition of recombinant CYP2C9 (unknown origin) at 10 uM; type: ADME
CYP2C19 = CYP2C19 (Homo sapiens, UniProt P33261); test: Inhibition of recombinant CYP2C19 (unknown origin) at 10 uM; type: ADME
CYP3A4 = CYP3A4 (Homo sapiens, UniProt P08684); test: Inhibition of recombinant CYP3A4 (unknown origin) at 10 uM; type: ADME
[29] = Oral bioavailability in beagle dog at 5 mg/kg measured up to 24 hrs by LC-MS/MS analysis; type: ADME, organism-based, Canis lupus familiaris; conditions: in vivo; summary of the method: as §4

T1 sequence (O95136 whole entry): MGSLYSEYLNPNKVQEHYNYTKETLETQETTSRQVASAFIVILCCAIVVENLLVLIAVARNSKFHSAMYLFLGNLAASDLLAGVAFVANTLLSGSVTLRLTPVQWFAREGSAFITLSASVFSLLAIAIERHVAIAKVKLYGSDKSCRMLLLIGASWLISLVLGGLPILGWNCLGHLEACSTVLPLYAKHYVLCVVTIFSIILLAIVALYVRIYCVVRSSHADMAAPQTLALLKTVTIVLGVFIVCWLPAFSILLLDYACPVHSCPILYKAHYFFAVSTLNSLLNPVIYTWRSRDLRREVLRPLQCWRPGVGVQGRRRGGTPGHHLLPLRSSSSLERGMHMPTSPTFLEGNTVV
CYP2C19, sequence (P33261 whole entry): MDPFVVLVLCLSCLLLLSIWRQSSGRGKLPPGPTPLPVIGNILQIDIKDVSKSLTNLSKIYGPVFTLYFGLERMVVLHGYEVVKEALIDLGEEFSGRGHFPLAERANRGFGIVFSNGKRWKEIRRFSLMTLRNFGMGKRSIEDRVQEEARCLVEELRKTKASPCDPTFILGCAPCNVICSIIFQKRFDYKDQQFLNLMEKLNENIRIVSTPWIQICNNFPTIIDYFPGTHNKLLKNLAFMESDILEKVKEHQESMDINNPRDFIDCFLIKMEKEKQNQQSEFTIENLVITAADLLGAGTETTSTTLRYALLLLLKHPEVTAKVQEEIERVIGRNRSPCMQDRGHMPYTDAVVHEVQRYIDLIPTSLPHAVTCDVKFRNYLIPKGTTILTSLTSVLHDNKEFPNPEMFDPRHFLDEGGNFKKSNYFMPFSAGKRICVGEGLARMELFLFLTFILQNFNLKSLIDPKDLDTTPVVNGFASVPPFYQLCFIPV
Voltage-gated inwardly rectifying potassium channel KCNH2, sequence (Q12809 whole entry): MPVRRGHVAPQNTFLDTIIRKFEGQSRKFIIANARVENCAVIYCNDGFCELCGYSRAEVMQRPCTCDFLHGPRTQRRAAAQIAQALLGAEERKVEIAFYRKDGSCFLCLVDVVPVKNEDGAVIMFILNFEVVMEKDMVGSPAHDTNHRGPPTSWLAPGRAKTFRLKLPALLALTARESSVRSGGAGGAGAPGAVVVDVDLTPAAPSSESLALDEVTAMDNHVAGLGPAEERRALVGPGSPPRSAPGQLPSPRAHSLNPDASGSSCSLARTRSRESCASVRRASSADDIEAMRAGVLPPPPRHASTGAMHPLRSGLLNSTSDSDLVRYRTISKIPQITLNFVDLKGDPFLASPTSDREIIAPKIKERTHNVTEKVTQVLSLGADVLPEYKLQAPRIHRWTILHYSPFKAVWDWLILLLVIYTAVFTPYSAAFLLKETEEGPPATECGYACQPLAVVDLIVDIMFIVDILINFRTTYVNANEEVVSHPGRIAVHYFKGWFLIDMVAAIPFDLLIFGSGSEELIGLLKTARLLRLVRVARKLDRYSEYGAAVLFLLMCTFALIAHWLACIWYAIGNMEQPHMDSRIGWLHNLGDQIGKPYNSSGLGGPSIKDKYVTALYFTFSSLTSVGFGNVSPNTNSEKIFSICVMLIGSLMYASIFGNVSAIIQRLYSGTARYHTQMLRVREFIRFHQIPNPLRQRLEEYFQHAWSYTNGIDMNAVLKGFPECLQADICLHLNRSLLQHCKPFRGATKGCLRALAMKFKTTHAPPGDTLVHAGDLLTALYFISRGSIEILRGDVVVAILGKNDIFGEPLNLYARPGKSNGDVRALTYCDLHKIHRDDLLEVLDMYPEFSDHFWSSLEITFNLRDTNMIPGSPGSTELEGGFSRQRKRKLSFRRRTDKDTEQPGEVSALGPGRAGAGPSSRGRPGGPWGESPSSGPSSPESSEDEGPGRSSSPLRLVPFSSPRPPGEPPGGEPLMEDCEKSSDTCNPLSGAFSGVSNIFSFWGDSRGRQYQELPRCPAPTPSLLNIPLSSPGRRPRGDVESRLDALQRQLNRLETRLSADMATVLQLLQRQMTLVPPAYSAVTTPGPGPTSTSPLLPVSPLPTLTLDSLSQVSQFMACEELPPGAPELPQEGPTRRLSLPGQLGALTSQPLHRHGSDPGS
CYP3A4, sequence (P08684 whole entry): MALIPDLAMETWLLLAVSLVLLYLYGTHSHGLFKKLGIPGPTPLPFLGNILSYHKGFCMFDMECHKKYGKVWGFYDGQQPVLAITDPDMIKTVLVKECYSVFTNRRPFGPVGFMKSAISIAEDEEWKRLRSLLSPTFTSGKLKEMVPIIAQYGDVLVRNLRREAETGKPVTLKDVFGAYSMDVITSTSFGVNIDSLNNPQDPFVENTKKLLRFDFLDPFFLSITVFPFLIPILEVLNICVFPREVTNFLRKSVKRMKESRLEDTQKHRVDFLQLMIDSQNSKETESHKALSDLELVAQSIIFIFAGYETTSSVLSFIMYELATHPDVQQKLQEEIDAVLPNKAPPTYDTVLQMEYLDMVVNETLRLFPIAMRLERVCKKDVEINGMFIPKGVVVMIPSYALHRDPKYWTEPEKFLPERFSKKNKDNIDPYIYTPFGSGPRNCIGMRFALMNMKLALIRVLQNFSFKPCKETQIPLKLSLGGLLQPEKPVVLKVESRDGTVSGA
CYP2C9, sequence (P11712 whole entry): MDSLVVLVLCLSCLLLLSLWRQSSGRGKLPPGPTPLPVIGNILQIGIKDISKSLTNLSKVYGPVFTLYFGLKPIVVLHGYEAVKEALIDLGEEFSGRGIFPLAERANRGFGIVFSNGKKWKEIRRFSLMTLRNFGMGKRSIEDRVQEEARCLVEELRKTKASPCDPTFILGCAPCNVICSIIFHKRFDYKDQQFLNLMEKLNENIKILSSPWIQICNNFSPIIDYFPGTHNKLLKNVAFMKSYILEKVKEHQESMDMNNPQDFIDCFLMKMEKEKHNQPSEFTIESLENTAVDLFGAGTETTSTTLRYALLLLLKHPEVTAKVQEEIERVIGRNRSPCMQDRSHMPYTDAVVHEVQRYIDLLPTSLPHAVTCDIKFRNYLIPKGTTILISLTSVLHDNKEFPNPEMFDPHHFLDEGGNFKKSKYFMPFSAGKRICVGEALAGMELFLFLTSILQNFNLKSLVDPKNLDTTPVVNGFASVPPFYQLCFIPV

SMILES: CCOc1nc(C)cc(NC(=O)NCc2cc(C)c(-c3cn(C)nc3C(F)(F)F)nn2)c1C
- half-life [1]: 0.45 h
- CL free [2]: 17 L/h/kg
- clearance [3]: 0.73 L/h/kg
- Vd [4]: 0.47 L/kg
- Vd [5]: 0.54 L/kg
- bioavailability [6]: 84%
- half-life [7]: 1 h
- pIC50 [8]: 5.35
- pIC50 [9]: 7.31
- solubility thermodynamic [10]: 0.015 mg/mL (≈ 32.4 µM)
- fraction unbound at 4 h, 5 µM [11]: 0.022
- pIC50 [12]: 7.80
- clearance [13]: 0.37 L/h/kg
- CL free [14]: 2.2 L/h/kg
- fIC50 [15]: 1.3 nM
- fraction unbound at 4 h, 5 µM [16]: 0.004
- pIC50 [17]: 4.80
- fraction unbound at 4 h, 5 µM [18]: 0.014
- half-life [19]: 1.6 h
- Activity (Mus musculus [20]): Active
- Vd [21]: 1.5 L/kg
- bioavailability [22]: 29%
- clearance [23]: 0.66 L/h/kg
- solubility thermodynamic [24]: 0.505 mg/mL (≈ 1090 µM)
- bioavailability [25]: 39%

SMILES: CCOc1cc(NC(=O)NCc2cc(C)c(-c3cn(C)nc3C(F)(F)F)nn2)cc(C(F)(F)F)n1
- half-life [1]: 2.3 h
- inhibition (INH) [26]: Not Active
- CL free [2]: 8.4 L/h/kg
- clearance [3]: 0.24 L/h/kg
- Vd [4]: 0.81 L/kg
- Vd [5]: 0.35 L/kg
- Activity (Fibroblast): Active
- half-life [7]: 2.7 h
- pIC50 [8]: 5.06
- pIC50 [9]: 7.06
- solubility thermodynamic [10]: 0.023 mg/mL (≈ 45.7 µM)
- bioavailability [27]: 29%
- fraction unbound at 4 h, 5 µM [11]: 0.003
- pIC50 [12]: 7.54
- clearance [13]: 0.091 L/h/kg
- CL free [14]: < 2.3 L/h/kg
- Activity (Mus musculus [28]): Active
- fIC50 [15]: 0.6 nM
- fraction unbound at 4 h, 5 µM [16]: < 0.001
- pIC50 [17]: 4.54
- fraction unbound at 4 h, 5 µM [18]: 0.001
- half-life [19]: 7.6 h
- Vd [21]: 1.1 L/kg
- bioavailability [22]: 64%
- clearance [23]: 0.1 L/h/kg
- solubility thermodynamic [24]: 0.0027 mg/mL (≈ 5.36 µM)

SMILES: CCOc1cc(NC(=O)NCc2cc(C)c(-c3cn(C)nc3C(F)(F)F)nn2)cc(Cl)n1
- half-life [1]: 0.55 h
- inhibition at 10 µM (CYP2C9): 58%
- CL free [2]: < 23 L/h/kg
- clearance [3]: 0.62 L/h/kg
- Vd [4]: 0.49 L/kg
- Vd [5]: 0.38 L/kg
- half-life [7]: 1.1 h
- pIC50 [8]: 5.11
- pIC50 [9]: 7.35
- solubility thermodynamic [10]: 0.036 mg/mL (≈ 76.6 µM)
- inhibition at 10 µM (CYP2C19): 61%
- bioavailability [27]: 10%
- fraction unbound at 4 h, 5 µM [11]: 0.016
- pIC50 [12]: 7.70
- clearance [13]: 0.25 L/h/kg
- CL free [14]: < 2.6 L/h/kg
- fIC50 [15]: 1 nM
- fraction unbound at 4 h, 5 µM [16]: 0.001
- pIC50 [17]: 4.70
- inhibition at 10 µM (CYP3A4): 23%
- fraction unbound at 4 h, 5 µM [18]: 0.002
- half-life [19]: 3.1 h
- Vd [21]: 2.1 L/kg
- bioavailability [22]: 20%
- clearance [23]: 0.47 L/h/kg
- solubility thermodynamic [24]: 0.005 mg/mL (≈ 10.6 µM)
- bioavailability [29]: 30%
